Screening data as filed in PubChem.
N-glyco inh: increase of ERlucT glycosylation luciferase signal, primary screen, N-linked glycosylation inhibitor project, D54 ERlucT cells, luminescence, set 2; D54 ERlucT glycosylation luciferase reporter, 24 h; percent of 100 nM tunicamycin response; reporter increase, % at 12.5 µM; hit rate 0.23% among 360,000;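 active = mean luciferase reporter signal, scaled so untreated is 0 and the glycosylation-blocking control 100, at or above a set limit in every replicate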;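 also: luciferase carries N-glycosylation sites so blocking glycosylation raises the light; 0% = median of neutral control wells and 100% = median of 100 nM tunicamycin wells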
CaV13 FRET inh: Primary screen for inhibitors of IQ motif and Ca2+-dependent inactivation inhibitor domain binding in CACNA1D, Förster resonance energy transfer in living cells, …; HEK cells, CFP/YFP FRET ICDI-IQ, plate reader, 10 min; percent FRET-ratio fall versus neutral wells; inhibition, % at 12.3 µM; hit rate 0.098% among 340,000;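 active = mean replicate inhibition of at least 30% and at least 1% of replicates passing that level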;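 also: 0% = median of the neutral control wells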
RAD54 branch: inhibitors of human RAD54 branch migration, primary screen, biochemical, fluorescence, single point; DNA repair and recombination protein RAD54-like (Homo sapiens), Q92698; RAD54 Holliday junction branch migration, FAM/BHQ fluorescence; inhibition, % at 10.4 µM; hit rate 0.14% among 360,000;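 active = mean normalized replicate activity at least 40 and at least half of replicates scoring 40 or more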;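 also: 0% = median of neutral control wells and 100% = median of positive control wells; inhibitors cause a drop in the FAM fluorescence signal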
RAD52 inh: RAD52 DNA annealing inhibitors, primary screen, biochemical, FRET, single point, set 2 | DNA repair protein RAD52 homolog (Homo sapiens), P43351 | recombinant RAD52 DNA annealing, FRET fluorescence | inhibition, % at 18.7 µM | hit rate 0.46% among 360,000 | AID 651710, 2012;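 active = every replicate showing at least 50% inhibition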
Target sequence (P43351 whole entry, looked up): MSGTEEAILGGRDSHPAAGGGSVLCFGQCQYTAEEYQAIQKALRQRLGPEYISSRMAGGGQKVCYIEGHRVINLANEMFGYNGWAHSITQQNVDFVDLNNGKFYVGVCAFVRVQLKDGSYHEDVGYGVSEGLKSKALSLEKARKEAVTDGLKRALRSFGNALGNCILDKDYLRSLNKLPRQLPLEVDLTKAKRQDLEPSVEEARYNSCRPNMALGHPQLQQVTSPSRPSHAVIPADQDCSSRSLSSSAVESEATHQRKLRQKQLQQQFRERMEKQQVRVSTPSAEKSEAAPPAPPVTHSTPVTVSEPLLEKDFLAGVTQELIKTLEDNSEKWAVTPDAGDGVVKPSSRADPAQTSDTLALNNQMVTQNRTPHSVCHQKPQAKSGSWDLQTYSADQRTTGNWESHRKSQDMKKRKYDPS
FN deposition inh: inhibitors of fibronectin matrix deposition, primary screen, AH1F cells, Alexa488-fibronectin fluorescence, plate reader; AID 743247, 2014; AH1F fibroblasts, overnight; inhibition, % at 12.6 µM; hit rate 0.086% among 350,000;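 active = mean inhibition across replicates of 30% or more, regardless of how many single replicates reach that level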;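 also: positive control wells lacked labelled fibronectin entirely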
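Material: AH1F fibroblasts assembling fluorescent fibronectin matrix; amount: 10000 AH1F cells/well; medium: DMEM, 2% serum; reagent: Alexa488-fibronectin, 24 nM final in well; dosing: single compound dose, delivered by pin transfer; incubation: 1 h adhesion, overnight exposure; detection: fluorescence after three HBSS washes, excitation 485 nm, emission 525 nm; measure: fibronectin deposition inhibition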
Active calls of the source: *; ? = inconclusive; . = no result given; ! = a repeat was not active. Shown are actives, neighbours in structure and some others; about 0.7% of the full set was active somewhere.

SMILES | N-glyco inh | CaV13 FRET inh | RAD54 branch | RAD52 inh | FN deposition inh
Cc1cc2cc(C=C(C#N)C#N)c(Cl)nc2cc1C | 38* | -50 | -6 | -61 | 2
Cc1ccc(-n2c(-c3ccc(Br)cc3)c[n+]3c2CCc2ccc4cccnc4c2-3)cc1 | 40* | -5 | 88* | . | -4
Cc1ccc(-c2ccc(C3[C@H]4CNC[C@@H]3N4C(=O)Nc3ccc(F)cc3)cc2)cc1 (stereo partly drawn) | . | . | . | 49 | -8
CN(C)C(=O)c1ccc(-c2ccccc2[C@@H]2[C@@H](CO)N(C(=O)C3CCCC3)[C@H]2C#N)cc1 | . | . | . | 58* | -2
O=C(CCC(=O)NNc1nc2ccccc2c2nc(-c3ccccc3)nn12)NCCCN1CCOCC1 | 0 | -1 | . | 23 | .
O=S(=O)(NC[C@@H]1CC[C@@H]2[C@@H](CN2Cc2ccccc2C(F)(F)F)O1)c1ccccc1 | . | . | . | -5 | .
COc1cccc(-c2ccc3c(c2)[C@H]2[C@H](CCN2C(=O)Nc2ccccc2OC)[C@@H](CO)N3C)c1 | . | . | 11 | 27 | -31
CC=Cc1ccc2n(c1=O)C[C@H]1[C@H](CO)[C@@H](C(=O)NCCc3cn(C)cn3)N(C(=O)C3CCCC3)[C@@H]21 (mixture of isomers) | . | . | . | 2 | .
CCN(CC)c1ccc2ccc(=O)oc2c1 | 3 | ? | . | -28 | 2
O=C(C[C@@H]1CC[C@H]2[C@@H](COC[C@H](O)CN2S(=O)(=O)c2ccc(F)cc2)O1)NCCN1CCCCC1 | . | . | 6 | 7 | -6
Cn1nc(C(F)(F)F)c(/C=N/OC(=O)c2ccccc2Cl)c1SCc1ccc(Cl)cc1 | 61* | -4 | 1 | . | -23
CC1CCCN(Cc2c(O)ccc3c4c(c(=O)oc23)CCCC4)C1 (stereo not drawn) | -3 | -3 | 17 | 4 | 31*
COCCNc1nc(SC)nc2sc3c(c12)CCN(C)C3 | -2 | -5 | 10 | 10 | 5
C[C@@H]1CN([C@@H](C)CO)C(=O)c2cc(NC(=O)C3CCCCC3)ccc2O[C@@H](C)CCCCO[C@@H]1CN(C)C(=O)Nc1ccc(C(F)(F)F)cc1 | . | . | 0 | 60* | .
CCN(CC)CCn1c2ccccc2c2cnc(N=CN(C)C)c(C#N)c21 | ? | . | 97* | . | .
Cc1ccc(S(=O)(=O)NC[C@H]2CC[C@H]3[C@H](CN3Cc3cc(F)ccc3F)O2)cc1 | . | . | . | 61* | .
O=C(/C=C/c1cn(-c2ccccc2)nc1-c1cccnc1)N1CCCC1 | 3 | -4 | . | -8 | 3
COc1ccc(CN(C)C[C@@H]2Oc3ccc(NC(=O)NC4CCCCC4)cc3C(=O)N([C@@H](C)CO)C[C@H]2C)cc1 | . | . | 63* | 6 | .
Cc1ccc(Nc2nc(NCCO)c3ccccc3n2)cc1C | -14 | -5 | 22 | 27 | 9
COc1cccc(S(=O)(=O)N[C@@H]2CC[C@H](CC(=O)NC3CCC3)O[C@@H]2CO)c1 | . | . | -5 | 11 | .
COc1ccc(S(=O)(=O)N2CCCCN3[C@H](CO)[C@H](c4ccc(C#CC5CC5)cc4)[C@H]3C2)cc1 | . | . | 10 | . | .
COc1ccc(CN(C)C[C@H]2OCCCC[C@H](C)Oc3ccc(NC(=O)Nc4ccccc4)cc3C(=O)N([C@@H](C)CO)C[C@@H]2C)cc1 | . | . | -3 | . | 4
CCC(C)(C)NC(=O)C(OC(=O)c1ccco1)c1ccccc1OC (stereo not drawn) | -1 | -5 | 2 | . | 31*
COc1cc(/C=C/C(=O)Nc2ccc(C)cc2)cc(OC)c1OC | 3 | -4 | . | . | 1
Cc1ccc(S(=O)(=O)N(C)C[C@@H]2Oc3ccc(NC(=O)Nc4c(C)noc4C)cc3CC(=O)N([C@@H](C)CO)C[C@@H]2C)cc1 | . | . | 55* | 5 | .
SMILES | N-glyco inh | CaV13 FRET inh | RAD54 branch | RAD52 inh | FN deposition inh
C[C@H](O)C#Cc1ccc2c(c1)O[C@@H](CN(C)C)[C@H](C)CN([C@H](C)CO)S2(=O)=O | . | . | 5 | -1 | 48*
COc1ccc2c3c([nH]c2c1)[C@H](CO)N(C(=O)CN(C)C)CC31CCN(Cc2ccncc2)CC1 | . | . | . | 2 | .
C[C@@H]1CN([C@H](C)CO)C(=O)c2cc(Br)cnc2O[C@H]1CN(C)C(=O)Nc1ccccc1 | . | . | 10 | 1 | 1
O=C(Nc1cccc(F)c1)N1C[C@@H]2N[C@H](C1)C2c1ccc(-c2ccncc2)cc1 (stereo partly drawn) | . | . | . | 6 | 16
COc1cccc(-c2ccc3n(c2=O)C[C@H]2[C@H](CO)[C@@H](C(=O)N(C)C)N(C(=O)C4CCC4)[C@@H]32)c1 | . | . | -4 | 11 | .
COc1ccc(Cn2nnnc2C(CC(C)C)N2CCC(C(N)=O)CC2)cc1 (stereo not drawn) | 1 | 43* | . | -15 | 8
CS(=O)(=O)N1C[C@@H](O)COC[C@H]2O[C@@H](CC(=O)NCc3ccc(-c4ccccc4)cc3)CC[C@@H]21 | . | . | 19 | 59* | 6
COc1ccc2c3c(n(C)c2c1)[C@@H](CO)N(Cc1ccc2c(c1)OCO2)CC31CCN(C(C)=O)CC1 | . | . | . | -8 | .
CO[C@H]1CN(C)C(=O)c2cc(NC(C)=O)ccc2OC[C@H](C)N(Cc2cccc(F)c2)C[C@H]1C | . | . | -5 | -7 | -11
COc1ccc(-c2cc3ccccc3oc2=O)cc1NC(=O)c1ccc([N+](=O)[O-])o1 | 50* | -9 | . | . | 11
O=C(C[C@H]1CC[C@@H]2[C@H](COC[C@@H](O)CN2S(=O)(=O)c2ccccc2)O1)NCc1ccc(-c2ccccc2)cc1 | . | . | 15 | 75* | -12
CC(=O)N(C)C[C@H]1Oc2ncc(C#Cc3ccccn3)cc2C(=O)N([C@H](C)CO)C[C@H]1C | . | . | -8 | -36 | .
COc1ccc2cc3[n+](cc2c1O)CCc1cc2c(cc1-3)OCO2 | . | -7 | . | 6 | -11
C=CC(=O)Nc1cccc(Oc2ccnc(Nc3ccc(N4CCN(C)CC4)cc3)n2)c1 | -14 | -5 | ? | 93* | .
Cc1ccc2c(c1)C(=O)N1[C@H]3c4cc(Br)ccc4OC[C@@H]3[C@H](c3ccccc3)[C@]1(C)C(=O)N2 | 27* | -5 | -12 | -34 | 6
Cn1cc(C(=O)N/N=C/C(Br)=C/c2ccccc2)ccc1=O | 25* | -3 | . | -9 | 5
O=C(Nc1ccc(Cl)cc1)N1[C@@H]2CNC[C@H]1C2c1ccc(/C=C/c2ccccc2)cc1 (stereo partly drawn) | . | . | . | 67*! | -5
CCCCC(=O)Nc1cc(N(C)C)nc2ccccc12 | 1 | -3 | 4 | . | .
CC(CN1CCN(CCOCCO)CC1)CN1c2ccccc2Sc2ccc(Cl)cc21 (stereo not drawn) | -5 | -5 | 12 | 12 | -4
